# Shown are actives, neighbours in structure and some others; about 2.5% of the full set was active somewhere.
# SMARCA2 activ = SMARCA2 (BRM) function activators, primary screen, cell-based, luminescence, high throughput; MG213 cells, MMTV-luciferase reporter, dexamethasone, overnight; activation, % at 9.1 µM; AID 652017, 2013; 370,000 tested, 1% active; in the data active = activation above about 7.8%;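 note: 0% = vehicle wells and 100% = reference activator wells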
# TAG inh = inhibitors of triacylglycerol accumulation, primary screen, cell-based, uHTS, fluorescence, H9c2; H9c2 cells, Nile Red lipid (TAG) fluorescence; cells loaded with 200 µM oleic acid; inhibition, % at 12.5 µM; 230,000 tested, 0.66% active; AID 651582, 2012;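 active = pattern-corrected inhibition of lipid staining of at least 50% with the nuclear-stain viability signal not falling by more than 50%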;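 note: 0% = DMSO wells and 100% = triacsin C control wells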
# SR-BI DiI inh = inhibitors of SR-BI mediated HDL lipid uptake, primary screen, ldlA[mSR-BI] cells, fluorescence, single point. Scavenger receptor class B member 1 (Mus musculus), Q61009. ldlA[mSR-BI] CHO cells, DiI-HDL uptake fluorescence, 3 h. inhibition, % at 12.5 µM. 320,000 tested, 0.96% active;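 active = mean replicate inhibition of at least 70% and a set share of replicates each scoring 70 or more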;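 note: 0% = median of neutral control wells and 100% = median of positive control wells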
# Target sequence (Q61009 whole entry, looked up): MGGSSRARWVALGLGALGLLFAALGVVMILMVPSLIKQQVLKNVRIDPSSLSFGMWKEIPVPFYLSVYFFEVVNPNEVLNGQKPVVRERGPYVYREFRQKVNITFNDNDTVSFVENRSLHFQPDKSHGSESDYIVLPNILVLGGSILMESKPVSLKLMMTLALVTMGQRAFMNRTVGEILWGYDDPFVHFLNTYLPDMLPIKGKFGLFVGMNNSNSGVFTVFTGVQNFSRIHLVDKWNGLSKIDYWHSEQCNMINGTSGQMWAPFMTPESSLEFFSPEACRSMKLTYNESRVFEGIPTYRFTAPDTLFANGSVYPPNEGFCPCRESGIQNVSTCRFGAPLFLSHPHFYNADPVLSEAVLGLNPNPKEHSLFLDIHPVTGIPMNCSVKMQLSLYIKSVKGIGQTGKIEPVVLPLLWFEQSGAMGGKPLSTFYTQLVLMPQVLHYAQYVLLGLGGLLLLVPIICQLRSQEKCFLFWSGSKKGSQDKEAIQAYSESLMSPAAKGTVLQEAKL
# Vif inh = HIV Vif self-association inhibitors, primary screen, imaging, HEK293T, single point. inhibition, % at 7.49 µM. 340,000 tested, 0.35% active. AID 602346, 2012. HEK293T cells, Vif self-association by quenched fluorescence, 24 h; in the data active = inhibition above about 50%, passing the limit was not always enough
# SR-BI uptake up = activators of SR-BI mediated DiI-HDL uptake, primary screen, ldlA[mSR-BI] CHO cells, DiI fluorescence. 3 h; 100 = double the neutral-control signal. activation, % at 12.5 µM. 320,000 tested, 0.096% active. AID 504775, 2011;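 active = mean replicate activation of at least 60% and every replicate at or above 60%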;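 note: 0% = median plate neutral-control signal and 100% = twice that signal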
#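 Material – SR-BI-overexpressing, LDLR-lacking CHO cells · Medium – BSA-supplemented, HEPES-buffered Ham's F12, pH 7.4 · Doses – single concentration · Times – compound with DiI-HDL co-incubation, 3 h at 37 °C · Measured by – bottom-read fluorescence, 550/595 nm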
# SMARCA2 act conf = SMARCA2 (BRM) function activators, confirmation, cell-based, luminescence, triplicate | shares compounds with SMARCA2 activ | MG213 cells, MMTV-luciferase with dexamethasone, overnight; MG213 cells expressing E1A, Rb sequestered; DMSO wells 0%, reference activator 100% | activation, % at 9.1 µM | 3,500 tested, 30% active | AID 652260, 2013;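 active = activation above its plate's cutoff, the mean activation of tested wells plus 3 SD, cut at about 7.9% in these data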
# GAL4-VP16 Luc = GAL4-VP16 luciferase reporter activation, counter-screen for SMARCA2 (BRM) activator project, cell-based, pG5luc, luminescence, high throughput | shares compounds with SMARCA2 activ | HEK293 GAL4-VP16 pG5luc reporter; scaled: DMSO wells 0%, SAHA wells 100% | 3,500 tested, 41% active | AID 686939, 2013 | activation, % at 9.1 µM;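 active = activation above the solvent-only control well mean plus 3 SD, averaged across control plates, cut at about 5.2% in these data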
# An asterisk follows results filed as active; u = inconclusive; x = not tested or not shown.
SMILES,SMARCA2 activ,TAG inh,SR-BI DiI inh,Vif inh,SR-BI uptake up,SMARCA2 act conf,GAL4-VP16 Luc
COc1ccc(CCNC(=O)Cn2nc(-c3ccccc3)ccc2=O)cc1,-5.1,x,x,x,x,x,x
O=C(NC(N1CCOCC1)C(Cl)(Cl)Cl)c1ccc(Br)cc1 (stereo not given),-1.2,-5.6,19.7,x,-19.7,x,x
CCCCOCCCNC(=O)C[C@H]1C[C@@]2(C(=O)OC)C(=C[C@H](COCc3ccccc3)O[C@@H]2C)N(CCC2=CCCCC2)C1=O,-6.2,x,x,x,x,x,x
COc1cc(/C=C/C(=O)O)cc2c1OCCO2,8.0*,2.6,x,1.0,x,-4.5,-1.0
CCN1C(=O)/C(=C/c2cc(C)n(C)c2C)SC1=Nc1ccc(OC)cc1,2.2,-3.7,16.6,10.4,-16.6,x,x
CCCCCCN1CCN(C2CN(CCCC)S(=O)(=O)C2)CC1 (stereo not given),8.7*,x,x,x,x,-3.2,2.4
O=C(CSc1ccccn1)Nc1ccc2c(c1)OCCO2,8.4*,3.5,7.4,-3.5,-7.4,8.4*,11.8*
N#C/C(=C\c1ccc(OC(=O)c2cccs2)cc1)c1nc2ccccc2[nH]1,12.8*,x,0.6,-0.5,-0.6,8.5*,6.2*
O=C(CCNc1ccc(F)cc1)c1cccc([N+](=O)[O-])c1,2.0,x,-4.7,-10.5,4.7,x,x
CCOC(=O)C(Nc1ccc2ccccc2c1)C(=O)OCC,8.3*,x,-17.4,-0.6,17.4,7.9*,1.7
COC(=O)C1C(=O)c2c([nH]c(C(=O)OC3CCCCC3)c2C)CC1C (stereo not given),1.8,x,-4.7,-5.0,4.7,x,x
CCOc1ccc(NC(=O)CSc2nccn2C)cc1,8.8*,x,-21.0,12.8,21.0,6.0,4.4
CN(Cc1ccc(F)cc1)C(=O)c1cccc2c1C(=O)N(Cc1cccnc1)C2,-4.9,x,x,x,x,x,x
CN(Cc1ccccc1)S(=O)(=O)c1ccc2[nH]c(=O)ccc2c1,8.7*,-19.5,-9.4,-1.7,9.4,-1.0,2.5
CC(Cc1cccs1)NC(=O)CCCn1nnnc1CN1CCOCC1 (stereo not given),-2.0,10.2,-11.6,7.1,11.6,x,x
O=C(NCCCNCCCNC(=O)c1ccccn1)c1ccccn1,11.8*,20.1,12.5,-5.8,-12.5,-3.2,1.0
Cc1cc(NC(=O)c2ccccc2)sc1C,19.1*,-4.6,14.9,x,-14.9,7.6,8.6*
O=C(NC1(C(=O)NC2CCCCC2)CCCCC1)c1ccc2c(c1)OCO2,-0.1,-0.3,-11.2,8.3,11.2,x,x
N=c1n(CC(=O)c2ccc(Br)s2)c2ccccc2n1Cc1ccccc1,8.2*,53.0*,-2.3,-0.2,2.3,22.6*,1.9
COc1ccc(S(=O)(=O)N2CCN(C(=O)Cc3cccs3)CC2)cc1,9.5*,x,-26.5,-0.2,26.5,0.2,0.7
COc1cccc(/C=N/n2c(-c3cc(C)[nH]n3)n[nH]c2=S)c1,-6.1,5.4,-11.7,-0.1,11.7,x,x
CC#CC#Cc1cccc(=O)o1,9.8*,x,-10.8,3.6,10.8,15.2*,3.5
CC(C)(C)c1ccc(-c2nnc(SCc3cccc4ccccc34)n2Cc2ccco2)cc1,-6.6,x,x,x,x,x,x
O=S1(=O)N[C@H](Cc2ccccc2)COc2cc(N3CCOCC3)ccc21,-2.0,x,x,x,x,x,x
CCN1CCc2c(sc(NC(=O)c3ccc4ccccc4c3)c2C(N)=O)C1,1.6,28.3,12.0,2.5,-12.0,x,x
SMILES,SMARCA2 activ,TAG inh,SR-BI DiI inh,Vif inh,SR-BI uptake up,SMARCA2 act conf,GAL4-VP16 Luc
COc1cc(OC)cc(C(=O)Nc2nc3ccccc3[nH]2)c1,0.2,18.0,48.4,-1.3,-48.4,x,x
CCS(=O)(=O)c1c([N+](=O)[O-])ncn1C,15.1*,x,-7.7,u,7.7,12.2*,1.7
CN(N=Cc1ccc2c(c1)OCO2)C(=O)c1ccccc1N,0.2,x,x,x,x,x,x
Cc1ccc(N(C(=O)c2csnn2)C(C(=O)NC2CCCCC2)c2cccnc2)cc1 (stereo not given),9.6*,x,-18.0,0.0,18.0,-2.1,3.9
COc1ccc2c(c1)CC/C(=C\c1ccc(C)o1)C2=O,10.6*,-0.9,19.6,-3.9,-19.6,18.2*,13.7*
CSc1cccc(NC(=O)Nc2nc3c(C)cccc3s2)c1,-1.9,x,36.3,-6.6,-36.3,x,x
Cc1ccc(NC(=O)C2CCCN(c3ncccn3)C2)cc1C (stereo not given),15.0*,x,x,-6.6,x,6.9,7.0*
Cc1ccc(NC(=O)c2ccc3snnc3c2)cc1,9.2*,-1.9,29.9,-3.2,-29.9,3.2,12.0*
O=C(Nc1cc(Cl)ccc1Oc1ccccc1)c1ccccc1F,8.9*,x,25.2,3.3,-25.2,-3.7,1.4
O=C(C(=O)N1CCC(CNS(=O)(=O)c2cc(C(F)(F)F)cc(C(F)(F)F)c2)CC1)c1cccs1,-3.5,x,x,x,x,x,x
COc1ccc(-c2cc(-c3ccccc3)c(C#N)c(S(C)=O)n2)cc1 (stereo not given),4.0,35.2,16.6,10.0,-16.6,x,x
Cc1onc(-c2ccccc2)c1C(=O)NCC1CCN(C(=O)C(=O)c2cccs2)CC1,-4.8,x,x,x,x,x,x
O=C(COC(=O)c1nc(Cl)c(Cl)c(Cl)c1Cl)c1ccc[nH]1,9.3*,3.0,0.4,-12.7,-0.4,20.0*,1.0
CC(=O)c1ccc(S(=O)(=O)N2CCN(C(=O)C(=O)c3cccc(C(F)(F)F)c3)CC2)cc1,-1.0,x,x,x,x,x,x
Cc1ccc(/C=C/c2nnc(-c3cccs3)o2)cc1,11.2*,x,-26.1,18.1,26.1,3.2,9.0*
O=C(NCc1cccs1)c1cccnc1Cl,10.7*,x,-9.8,-13.8,9.8,0.0,0.1
CNC(=S)Nc1sc2c(c1C(=O)OC)CCC2,9.1*,7.3,-4.4,3.5,4.4,0.1,-0.2
O=C(/C=C/Nc1cccc(O)c1)c1ccccc1,8.1*,x,15.4,x,-15.4,6.4,8.1*
